# Published values pooled from the literature.
# Each line is one published result; the experiments were not run side by side.
# Target: Mitogen-activated protein kinase kinase kinase 20 (MAP3K20, Homo sapiens, UniProt Q9NYL2)
SMILES,test,setting,endpoint,value
CC(C)(C)c1cc(C=C(C#N)C#N)cc(Br)c1O,"enzyme activity, inhibitor",0.5 µM,remaining activity,91.2%
Cn1cncc1[C@](O)(COc1ccc(C#N)cc1-c1ccc(OC(F)(F)F)cc1)c1ccc(C#N)cc1,"cell-free assay, competition with immobilised ligand",1 µM,remaining binding,100%
COc1ncccc1-c1cnn2ccc(N3CCN(C(=O)OC(C)C)CC3)nc12,"binding, competition with immobilised ligand",1 µM,remaining binding,78%
Cc1ccc(C(=O)Nc2ccc(CN3CCN(C)CC3)c(C(F)(F)F)c2)cc1C#Cc1cnc2cccnn12,"thermal stability, DSF",10 µM,ΔTm,15 °C
Cc1nn(C)cc1-c1nc2c(N3CCN(Cc4ccc(Cl)cc4)CC3)c(Cl)cnc2[nH]1,"binding, competition with immobilised ligand",1 µM,remaining binding,71%
O=c1[nH]c2ccccc2n1C1CCN(Cc2ccc(-c3[nH]c4cc5ncnc5cc4nc3-c3ccccc3)cc2)CC1,cell-free assay,0.5 µM,remaining signal,106%
Cn1cc(-c2cc(F)cc(N3CCn4c(cc5c4CCCC5)C3=O)c2CO)cc(Nc2ccc(N3CCN(C4COC4)CC3)cn2)c1=O,"enzyme activity, inhibitor",0.1 µM,inhibition,-3%
Nc1ncc(-c2nc(N3CCOCC3)nc(N3CCOCC3)n2)c(C(F)F)n1,"binding, competition with immobilised ligand",10 µM,remaining binding,80%
Cn1cc(-c2cccc(N3CCc4c(sc5c4CC(C)(C)C5)C3=O)c2CO)cc(Nc2ccncn2)c1=O,"enzyme activity, inhibitor",1 µM,inhibition,-1%
COc1cc(Nc2ncc(F)c(Nc3ccc4c(n3)NC(=O)C(C)(C)O4)n2)cc(OC)c1OC,binding,10 µM,inhibition,44%
